In brackets after ≈: the same amount, converted by molar mass. Activity calls are given as the source filed them. The calls are words filed in the database; no cut-off is given here.
Assays:
Plasmodium falciparum = experiment: Antiplasmodial activity against Plasmodium falciparum 3D7; format: functional, organism-based
Method in brief: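 Desjardins [³H]phenylalanine incorporation method (Ziegler modification). Parasitized erythrocytes (blood type 0, 5% hematocrit, 2-3% parasitemia) mixed with compounds in RPMI 1640/HEPES with 0.45% Albumax II, L-glutamine, hypoxanthine, gentamicin; final DMSO ≤0.5%. 24 h at 37 °C under 93% N₂/5% CO₂/2% O₂, then label added for further 24 h; filter-harvested, scintillation counted. Three experiments, each in triplicate; IC50.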

Mus musculus [1] = experiment: Antimalarial activity in NMRI mice (Mus musculus) infected with Plasmodium berghei K173 at 50 mg/kg; format: functional
Method in brief: (§1)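 Mice inoculated day 0 with 1×10⁶ P. berghei K173-infected red cells in 0.2 mL 0.9% saline; five mice per group. At day 4 (parasitemia 2-9%), ip dosing in 0.9% saline with 10% Tween 80, pH 4.5, on days 4 and 5; control group untreated or vehicle-injected. Day-5 tail-vein blood smear, Giemsa-stained, infected cells counted microscopically; % inhibition versus control.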

Oryctolagus cuniculus = organism: Oryctolagus cuniculus; experiment: Inhibitory activity against SERCA in rabbit muscle at 3.5 ug/mL; format: tissue-based; settings: Muscle tissue
Mus musculus [2] = experiment: Antimalarial activity in NMRI mice (Mus musculus) infected with Plasmodium berghei K173 at 25 mg/kg; format: functional; method in brief: as §1
Mus musculus [3] = experiment: Antimalarial activity in NMRI mice (Mus musculus) infected with Plasmodium berghei K173 at 100 mg/kg; format: functional; method in brief: as §1

Row | SMILES | IC50 (Plasmodium falciparum) | further results
1 | C=C[C@@H](/C=C/c1ccc(O)cc1)c1ccc(O)cc1 | 20 µg/mL (≈ 79.3 µM) | –
2 | CCC(/C=C/c1ccccc1CN(C)C)c1ccc(Cl)cc1Cl (configuration not stated) | 4.1 µg/mL (≈ 11.8 µM) | –
3 | C=CC(/C=C/c1ccccc1F)c1cc(OC)cc(OC)c1 (configuration not stated) | 6 µg/mL (≈ 20.1 µM) | –
4 | C=CCOc1ccc(CCCc2ccc(OC)cc2OC)cc1 | 9.5 µg/mL (≈ 30.4 µM) | –
5 | C=CC(/C=C/c1ccc(OC)c(OC)c1OC)c1cccc(F)c1 (configuration not stated) | 6 µg/mL (≈ 18.3 µM) | –
6 | C=CCOc1ccc(/C=C/C(C=C)c2ccc(OC)cc2OC)cc1 (configuration not stated) | 7 µg/mL (≈ 20.8 µM) | –
7 | C=C[C@H](/C=C/c1ccc(O)cc1)c1ccc(O)cc1 | 14 µg/mL (≈ 55.5 µM) | –
8 | CCC(/C=C/c1ccc(OC)c(OC)c1OC)c1cccc(F)c1 (configuration not stated) | 3.9 µg/mL (≈ 11.8 µM) | –
9 | C=CC(/C=C/c1ccc(F)cc1)c1ccc(F)cc1 (configuration not stated) | 10 µg/mL (≈ 39 µM) | –
10 | C=CCOc1ccc(CCC(CC)c2ccc(OC)cc2OC)cc1 (configuration not stated) | 3 µg/mL (≈ 8.81 µM) | –
11 | C=CCOc1ccc(C(O)CC(C=C)c2ccc(OC)cc2OC)cc1 (configuration not stated) | 16 µg/mL (≈ 45.1 µM) | –
12 | C=CCOc1ccc(CCC(C=C)c2ccc(OC)cc2OC)cc1 (configuration not stated) | 5.2 µg/mL (≈ 15.4 µM) | –
13 | CCC(/C=C/c1ccccc1C(F)(F)F)c1ccc(Cl)cc1Cl (configuration not stated) | 6 µg/mL (≈ 16.7 µM) | –
14 | CCC(/C=C/c1ccc(F)cc1)c1ccc(F)cc1 (configuration not stated) | 13 µg/mL (≈ 50.3 µM) | –
15 | C=CCOc1ccc(CCC(CCCC)c2ccc(OC)cc2OC)cc1 (configuration not stated) | 2.2 µg/mL (≈ 5.97 µM) | inhibition in vivo at 50 mg/kg (Mus musculus [1]): 49%; inhibition (Oryctolagus cuniculus): inactive; inhibition in vivo at 25 mg/kg (Mus musculus [2]): 25%; inhibition in vivo at 100 mg/kg (Mus musculus [3]): 59%
16 | C=CC(/C=C/c1ccccc1C(F)(F)F)c1ccc(Cl)cc1Cl (configuration not stated) | 8.2 µg/mL (≈ 23 µM) | –
17 | C=CC(/C=C/c1ccccc1CN(C)C)c1ccc(Cl)cc1Cl (configuration not stated) | 3 µg/mL (≈ 8.66 µM) | –
18 | C=CCOc1ccc(/C=C/C(CC)c2ccc(OC)cc2OC)cc1 (configuration not stated) | 4 µg/mL (≈ 11.8 µM) | –
19 | C=CCOc1ccc(/C=C/C(CCCC)c2ccc(OC)cc2OC)cc1 (configuration not stated) | 2.7 µg/mL (≈ 7.37 µM) | –
20 | CCC(/C=C/c1ccccc1F)c1cc(OC)cc(OC)c1 (configuration not stated) | 6 µg/mL (≈ 20 µM) | –
21 | C=CC(/C=C/c1ccc(O)cc1)c1ccc(O)cc1 (racemic) | 13 µg/mL (≈ 51.5 µM) | –

Second part, led by results:

Row | IC50 (Plasmodium falciparum) | SMILES | further results
22 | 6.9 µg/mL (≈ 18.8 µM) | COc1ccc(C2CC(c3ccc(Cl)cc3Cl)OC2C)c(OC)c1 (configuration not stated) | –
23 | 4.2 µg/mL (≈ 12 µM) | CCC(/C=C/c1ccc(Cl)cc1Cl)c1ccc(OC)cc1OC (configuration not stated) | –
24 | 8.8 µg/mL (≈ 24.5 µM) | C=CC(/C=C/c1ccccc1Br)c1ccc(OC)cc1OC (configuration not stated) | –
25 | 7 µg/mL (≈ 20 µM) | C=CC(/C=C/c1ccc(OC)cc1OC)c1ccc(Cl)cc1Cl (configuration not stated) | –
26 | 6 µg/mL (≈ 17.1 µM) | CCC(/C=C/c1ccc(OC)cc1OC)c1ccc(Cl)cc1Cl (configuration not stated) | –
27 | 7 µg/mL (≈ 22.1 µM) | C=CC(/C=C/c1ccc(F)cc1F)c1ccc(OC)cc1OC (configuration not stated) | –
28 | 5.4 µg/mL (≈ 14.9 µM) | CCC(/C=C/c1ccccc1Br)c1ccc(OC)cc1OC (configuration not stated) | –
29 | 3 µg/mL (≈ 7.95 µM) | COc1ccc(C2CC(c3ccccc3Br)OC2C)c(OC)c1 (configuration not stated) | –
30 | 1.5 µg/mL (≈ 4.29 µM) | C=CC(/C=C/c1ccc(Cl)cc1Cl)c1ccc(OC)cc1OC (configuration not stated) | inhibition (Oryctolagus cuniculus): inactive; inhibition in vivo at 25 mg/kg (Mus musculus [2]): 57%
31 | 3.9 µg/mL (≈ 12.3 µM) | CCC(/C=C/c1ccc(F)cc1F)c1ccc(OC)cc1OC (configuration not stated) | –
